# Sampled rows, rich in hits. Any-hit rate of the full collection: about 1.6%.
# SENP1 inh: SENP1 (human) catalytic domain inhibition; Q9P0U3; recombinant SENP1 catalytic domain, CyPet-SUMO1-YPet FRET cleavage; inhibition, % at 10 µM; 0.21% of 360,000 active; AID 624204;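 active = inhibition at least 30% at 10 µM, raw YFP signal under a set limit, fluorescence ratio 0.5 to 1.5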;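 also: 0% = enzyme with DMSO and 100% = no enzyme wells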
#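 Test system: human SENP1 catalytic domain; medium: Tris pH 8 buffer plus EDTA, NaCl, BME, BSA, NP40, catalase; incubation: 50 min reaction at room temperature; technique: FRET, CFP and YFP emission; controls: no-enzyme low control and enzyme-plus-DMSO high control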
# Rpn11 block: blocks the human proteasome subunit Rpn11; AID 588493; 0.59% of 360,000 active; human 26S proteasome, Ub4-pepOG fluorescence polarization; 20S core pre-blocked with epoxomicin; inhibition, % at 20 µM;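 active = inhibition at 20 µM, scaled to each plate's controls, above about 33%, limit read from the data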
# Target sequence (O00487 whole entry, looked up): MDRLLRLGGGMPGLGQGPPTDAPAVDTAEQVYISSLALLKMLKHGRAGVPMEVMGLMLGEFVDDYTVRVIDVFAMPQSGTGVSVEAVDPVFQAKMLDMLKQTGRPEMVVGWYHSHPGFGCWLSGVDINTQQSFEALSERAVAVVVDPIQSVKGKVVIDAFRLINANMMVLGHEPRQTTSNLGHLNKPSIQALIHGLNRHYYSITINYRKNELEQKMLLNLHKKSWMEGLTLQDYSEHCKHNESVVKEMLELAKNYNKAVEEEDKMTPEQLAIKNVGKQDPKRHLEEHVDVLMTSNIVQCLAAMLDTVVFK
# CSN deneddyl inh: blocks human CSN-mediated cullin deneddylation; Purified CSN, SCF-Nedd8-OG deneddylation, fluorescence polarization; inhibition, % at 12.5 µM; 0.38% of 360,000 active;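 active = pattern-corrected inhibition above about 35%, with an unprinted fluorescence ratio check between 0.5 and 1.5, limit read from the data, passing the limit was not always enough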;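 also: 0% = enzyme with substrate and 100% = substrate without enzyme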
# Target sequence (Q92905 whole entry, looked up, one chain of several): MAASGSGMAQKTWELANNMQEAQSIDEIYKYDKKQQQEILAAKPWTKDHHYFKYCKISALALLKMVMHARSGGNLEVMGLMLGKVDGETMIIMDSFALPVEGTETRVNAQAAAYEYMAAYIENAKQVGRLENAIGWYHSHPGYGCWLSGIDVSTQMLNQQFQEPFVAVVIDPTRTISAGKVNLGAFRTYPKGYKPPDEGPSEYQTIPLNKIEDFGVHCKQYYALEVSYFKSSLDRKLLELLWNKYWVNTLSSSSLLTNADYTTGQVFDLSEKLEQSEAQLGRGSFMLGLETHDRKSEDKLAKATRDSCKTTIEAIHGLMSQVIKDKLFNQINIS
#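 Schedule: reaction 90 min, room temperature / Assay system: HEK293T-derived human Csn5 enzyme / Input: Csn5 at 0.24 nM final / Measure: inhibition of Csn5 cleavage, % / Control set: substrate-only high control, full reaction low control / Technique: fluorescence polarization of the substrate / Buffer or medium: Tris/NaCl/DTT buffer, pH 7.5 / Reagent: SCFSkp2-Nedd8OG substrate at 10 nM final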
# HNF4A DNA FP: change in binding of human HNF4 alpha to DNA | 0.3% of 360,000 active | AID 1224865 | HNF4a-FITC DNA binding, fluorescence polarization, 1 h | P41235 | activity change, % at 10 µM; in the data active = activity change above about 30%, passing the limit was not always enough
# TPT1 inhibitor: inhibitors of Candida albicans tRNA 2'-phosphotransferase TPT1; recombinant caTPT1, FP RNA substrate dephosphorylation; inhibition, % at 5 µM; 0.81% of 300,000 active;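 active = inhibition above the mean of all tested compounds plus 3 SD, set per screening campaign, cut at about 24% in these data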;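 also: plate controls were DMSO alone for no effect and ferristatin control at 100 nM for full effect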
# Rpn11 confirm: Rpn11 inhibition confirmation, single concentration. shares compounds with Rpn11 block. purified human 26S proteasome, Ub4-pepOG fluorescence polarization; proteasome pretreated with epoxomicin. inhibition, % at 20 µM. 29% of 1,900 active. AID 602318
# MMP-2 counter-1: MMP-2 (human) inhibition counter-screen; recombinant MMP-2, FRET peptide cleavage fluorescence; inhibition, % at 20 µM; 4% of 1,900 active; shares compounds with Rpn11 block;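 also: human MMP-2 activated beforehand with APMA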
# Thrombin inh: thrombin (bovine) inhibition counter-screen. shares compounds with Rpn11 block. bovine thrombin cleavage of Ub4-pepOG, fluorescence polarization. inhibition, % at 20 µM. 13% of 1,900 active. AID 602333;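 active = mean inhibition at least 40% at 20 µM, or signal 3 deviations below plate average, so some actives read negative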;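 also: plate controls were thrombin with DMSO for no effect and buffer wells lacking thrombin for full effect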
# CSN deneddyl val: Csn5 (human) deneddylation inhibition, single-concentration validation. shares compounds with CSN deneddyl inh. Csn5 deneddylation of SCF-Nedd8OG, fluorescence polarization, 90 min. inhibition, % at 16.6 µM. 62% of 540 active; in the data active = inhibition above about 50%;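 also: 0% = DMSO with enzyme and 100% = no enzyme wells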
# MMP-2 counter-2: blocks human MMP-2 in a CSN deneddylation counter-screen; shares compounds with CSN deneddyl inh; recombinant MMP-2, FRET substrate fluorescence, 60 min; inhibition, % at 16.6 µM; 33% of 540 active;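 active = corrected plate-normalized z-score of 5 or more, or -5 or less, or inhibition of 15% or more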;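 also: plate controls were DMSO wells with enzyme for no effect and buffer wells lacking MMP-2 for full effect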
# Thrombin counter: counter-screen for CSN deneddylation inhibitors: bovine thrombin inhibition; shares compounds with CSN deneddyl inh; bovine thrombin cleavage of Ub4-pepOG, fluorescence polarization; inhibition, % at 16.6 µM; 49% of 540 active; AID 720656;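 active = inhibition at or above a set limit, with a fluorescence interference ratio between 0.5 and a set maximum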
# HNF4a DNA conf: change in binding of human HNF4 alpha to DNA, retest | shares compounds with HNF4A DNA FP | HNF4A-FITC DNA binding, fluorescence polarization, 1 h | 99% of 210 active | AID 1224897 | activity change, % at 12.5 µM; call rule not given here
# Active calls of the source: *; i = inactive; nt = not tested or not shown; + = active, no number. Rule as the data show it, unless noted: active = inhibition above about 40%; inactive = the rest.
SMILES,SENP1 inh,Rpn11 block,CSN deneddyl inh,HNF4A DNA FP,TPT1 inhibitor,Rpn11 confirm,MMP-2 counter-1,Thrombin inh,CSN deneddyl val,MMP-2 counter-2,Thrombin counter,others
COc1ccc(-c2sc(Nc3ccccc3)n[n+]2-c2ccc(F)cc2)cc1Br,1,-14,3,2,-2,nt,nt,nt,nt,nt,nt,
COc1ccccc1-n1cnc2c(c1=O)c1nc3ccccc3nc1n2-c1ccc(C)c(C)c1,-4,54*,88*,23,nt,24,-23,0,124*,9,2,
O=C(NCCCN1CCOCC1)c1ccc2ccccc2c1,0,-2,2,1,1,nt,nt,nt,nt,nt,nt,
COc1cc2sc3cc(NCC[C@@H]4CCCN4C)ccc3c(=O)c2cc1OC,-26,57*,36*,21,nt,-4,17,1,109*,8,-15,
CC1Sc2ccc(C(=O)N(CCc3ccccc3)Cc3ccccc3)cc2NC1=O (centres undefined),-4,-1,-2,1,nt,nt,nt,nt,nt,nt,nt,
CCOC(=O)c1c2c3c(cccc3[nH]c1=O)C(=O)c1ccccc1-2,-1,-13,-6,-8,-23,nt,nt,nt,nt,nt,nt,
CCS(=O)(=O)C1=NN2C(=N)/C(=C\c3ccc(SCc4ccco4)o3)C(=O)N=C2S1,-28,+,116*,32,nt,122*,11,49*,-5,14,54*,
O=C(NCc1cccc(C(F)(F)F)c1)C1C(=O)Nc2ccccc2C(=O)N1C1CCCC1 (centres undefined),3,nt,4,-1,nt,nt,nt,nt,nt,nt,nt,
C=CCOC(=O)c1cc(-c2ccc(/C=C3\C(=O)NC(=O)C(C#N)=C3C)o2)ccc1Cl,-14,58*,43*,-17,nt,37,14,31,18*,24*,7,
COc1ccccc1-c1csc(-n2ncc(C#N)c2N)n1,0,92*,68*,241,7,45*,50*,-16,-6,72*,17*,
COc1ccc(C=C2NC(=S)NC2=O)cc1,-20,-4,4,2,nt,nt,nt,nt,nt,nt,nt,
Cc1cccc(C)c1NC(=O)C(c1ccc(C#N)cc1)n1c(=O)c(-c2ccco2)nc2ccccc21 (centres undefined),-33,nt,20,23,nt,nt,nt,nt,nt,nt,nt,
Cn1ccc2cc3c(cc21)CCN3C(=O)Nc1cccnc1,23,91*,102*,24,4,23,-362,-6,61*,-41*,3,
COc1ccc(Cl)cc1NC(=O)CN(C)C(=O)c1ccc(COc2ccccc2)cc1,-1,5,-1,4,2,nt,nt,nt,nt,nt,nt,
COc1ccc(-c2cc(NC=O)c3ncc(-c4ccc(C(C)=O)cc4)n3c2)cn1,-16,55*,42*,22,nt,26,-9,11,100*,5,3,
CCCc1cc(=O)oc2cc(OCC(=O)Nc3ccc(S(N)(=O)=O)cc3)ccc12,0,+,104*,-34,1,6,67*,-10,-3,46*,32*,
CCOC(=O)C1CCN(C(=O)c2ccc3nc(-c4ccc(OC)cc4)c(-c4ccc(OC)cc4)nc3c2)CC1,-36,-1,3,1,-2,nt,nt,nt,nt,nt,nt,
CC[C@H](C)/C=C(C)/C=C/c1cc2c(cn1)C(=O)[C@@](C)(OC(C)=O)C(O)=C2Cl,-8,-17,5,-9,nt,nt,nt,nt,nt,nt,nt,
C=CCN1C(=O)/C(=C2/Sc3ccc(OC)cc3N2C)SC1=Nc1cccc(O)c1,-23,67*,25,47*,14,8,-32,-13,nt,nt,nt,HNF4a DNA conf=70*
CC(=O)c1sc2nc(-c3cccs3)ccc2c1N,-18,6,7,6,13,nt,nt,nt,nt,nt,nt,
CCCCNC(=O)c1sc(=S)n2c1[nH]c(=O)c1ccccc12,-1,-6,2,-2,0,nt,nt,nt,nt,nt,nt,
COc1ccccc1OCC(=O)NCC1CCCN(Cc2cnn(C(C)C)c2)C1 (centres undefined),0,0,2,6,-1,nt,nt,nt,nt,nt,nt,
CCN1/C(=C/c2ccc3cc(C)ccc3[n+]2CC)Sc2cc(C)c(C)cc21,58,89*,50*,107*,nt,75*,-63,146*,29,7,43,
Cc1ccc(OCc2ccc(C(=O)N3CCCC3)o2)cc1C,1,10,-1,-2,-1,nt,nt,nt,nt,nt,nt,
COc1ccc2nc(SC(C)C(=O)NC3CCCCC3)[nH]c2c1 (centres undefined),2,2,-1,-2,nt,nt,nt,nt,nt,nt,nt,
SMILES,SENP1 inh,Rpn11 block,CSN deneddyl inh,HNF4A DNA FP,TPT1 inhibitor,Rpn11 confirm,MMP-2 counter-1,Thrombin inh,CSN deneddyl val,MMP-2 counter-2,Thrombin counter,others
Cc1ccc(CSc2nnc(SCC(=O)N/N=C/c3c[nH]c4ccccc34)s2)cc1,1,112*,61*,108*,nt,93*,9,5,67*,23*,1,
CC1=CC(=C2C(=O)c3ccccc3C2=O)C=C(C)O1,-8,4,-10,2,0,nt,nt,nt,nt,nt,nt,
O=[N+]([O-])c1ccc(N/N=C/c2sc(N3CCOCC3)nc2-c2ccccc2)c(S(=O)(=O)Nc2ccccc2Cl)c1,35,69*,51*,60*,nt,55*,-2,46*,83*,-4,36*,
COc1ccc(S(=O)(=O)N2CCN(C(=O)C3COc4ccccc4O3)CC2)cc1 (centres undefined),-1,86*,45*,-48,nt,65*,15,58*,nt,8,16*,
Cc1cc(=O)oc2c3c(cc(OCC(=O)NC(Cc4ccc(Cl)cc4)C(=O)O)c12)OC(C)(C)CC3 (centres undefined),1,-9,7,2,-2,nt,nt,nt,nt,nt,nt,
O=C(O)c1ccc(NC(=S)NC(=O)c2ccc(-c3ccc(Br)cc3)o2)cc1,1,145*,53*,-64,0,74*,23,26,67*,16*,16*,
CSc1nc2ccc3nc(NC(=O)c4cccs4)sc3c2s1,-8,47*,44*,62*,0,14,-25,-8,nt,nt,nt,HNF4a DNA conf=40*
